Measured values as given in ChEMBL document CHEMBL1671756, “In vitro and in vivo antifungal susceptibilities of the Mucoralean fungus Cunninghamella” (2010).
Activity calls are given as the source filed them. The rule behind the calls is not given here.

Key:
Assay type in all cases: functional, organism-based
[1] = system: Cunninghamella bertholletiae; test: Antifungal activity against Cunninghamella bertholletiae UTHSC 05-2275 infected in diabetic OF1 mouse assessed as increase in mouse survival rate at 0.8 mg/kg, iv qd administered 1 day after infection for 7 days relative to untreated control; set-up: dose 0.8 mg/kg
Procedure, shortened: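 Male OF1 mice were made diabetic with streptozocin 210 mg/kg i.p. Diabetes was confirmed by blood glucose >250 mg/dl at day 10. Challenge was 1 × 10⁵ CFU in 0.2 ml saline i.v. (tail vein), with ceftazidime 5 mg/day s.c. on days 1–7. Treatment began 1 day after challenge for 7 days. There were 10 mice/group, checked daily for 20 days. Kaplan-Meier analysis with log-rank comparison.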

[2] = system: Cunninghamella bertholletiae; test: Antifungal activity against Cunninghamella bertholletiae UTHSC 03-2241 infected in neutropenic OF1 mouse assessed as increase in mouse survival rate at 0.8 mg/kg, iv qd administered 1 day after infection for 7 days relative to untreated control; set-up: dose 0.8 mg/kg
Procedure, shortened: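 Male OF1 mice (~30 g) were made neutropenic with cyclophosphamide 200 mg/kg i.p. plus 5-fluorouracil 150 mg/kg i.v. 1 day before challenge. Challenge was 1 × 10⁴ CFU sporangiospores in 0.2 ml saline via the lateral tail vein. Mice got ceftazidime 5 mg/day s.c. on days 1–7. Dosing started 24 h post-challenge for 7 days. There were 10 mice/group, observed daily for 20 days. Kaplan-Meier analysis with log-rank test.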

[3] = system: Cunninghamella bertholletiae; test: Antifungal activity against Cunninghamella bertholletiae UTHSC 05-2275 infected in neutropenic OF1 mouse assessed as decreased fungal load in lung at 0.8 mg/kg, iv qd administered 1 day post infection measured after 4 to 5 days relative to untreated control; set-up: dose 0.8 mg/kg
Procedure, shortened: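 Neutropenic male OF1 mice (cyclophosphamide 200 mg/kg i.p. + 5-fluorouracil 150 mg/kg i.v., day −1) were infected i.v. with 1 × 10⁴ CFU. Ten mice per group were treated from day 1 and killed by CO₂ on day 5, or on day 4 if moribund. Half of each brain, lung and kidney was homogenized in 1 ml saline. Ten-fold dilutions were plated on PDA for 24 h at 35°C and counted as log₁₀ CFU/g.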

[4] = system: Cunninghamella bertholletiae; test: Antifungal activity against Cunninghamella bertholletiae UTHSC 06-1945 infected in neutropenic OF1 mouse assessed as decreased fungal load in brain at 60 mg/kg, po qd administered 1 day post infection measured after 4 to 5 days relative to untreated control; set-up: dose 60 mg/kg
Procedure, shortened: (§1)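 Neutropenic male OF1 mice (cyclophosphamide 200 mg/kg i.p. plus 5-fluorouracil 150 mg/kg i.v., day −1) were given 1 × 10⁴ CFU sporangiospores i.v. in 0.2 ml saline. Treatment from 24 h: 0.8 mg/kg i.v. or oral doses once daily; 10 mice per group. Killed at day 5 (day 4 if moribund). About half of brain, lungs and kidneys homogenized in saline; 10-fold dilutions plated on PDA for 24 h at 35°C; log₁₀ CFU/g tissue.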

[5] = system: Cunninghamella bertholletiae; test: Antifungal activity against Cunninghamella bertholletiae UTSCH 05-2275 infected in diabetic OF1 mouse assessed as decreased fungal load in brain at 40 mg/kg, po qd administered 1 day post infection measured after 4 to 5 days relative to untreated control; set-up: dose 40 mg/kg
Procedure, shortened: (§2)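 Diabetic male OF1 mice (streptozocin 210 mg/kg i.p.; glucose above 250 mg/dl) were challenged i.v. with 1 × 10⁵ CFU sporangiospores. Oral once-daily dosing from day 1 for 7 days; 10 mice per group. Killed at day 5 (day 4 if moribund). About half of each organ homogenized in saline; serial 10-fold dilutions plated on PDA for 24 h at 35°C; log₁₀ CFU/g tissue.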

[6] = system: Cunninghamella bertholletiae; test: Antifungal activity against Cunninghamella bertholletiae UTSCH 05-2275 infected in diabetic OF1 mouse assessed as decreased fungal load in lung at 40 mg/kg, po qd administered 1 day post infection measured after 4 to 5 days relative to untreated control; set-up: dose 40 mg/kg
Procedure, shortened: (§3)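 Male OF1 mice (mean 30 g) made diabetic with a single i.p. dose of streptozocin 210 mg/kg; blood glucose >250 mg/dl at day 10 qualified. Ceftazidime 5 mg/day s.c. given on days 1–7. Challenge by lateral tail vein with 1 × 10⁵ CFU sporangiospores in 0.2 ml saline. Oral dosing once daily for 7 days, starting 1 day after challenge. Untreated controls. Ten mice per group.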

[7] = system: Cunninghamella bertholletiae; test: Antifungal activity against Cunninghamella bertholletiae UTHSC 05-2275 infected in diabetic OF1 mouse assessed as increase in mouse survival rate at 80 mg/kg, po qd administered 1 day after infection for 7 days relative to untreated control; set-up: dose 80 mg/kg
Procedure, shortened: (§4)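 Male OF1 mice made diabetic with streptozocin 210 mg/kg i.p.; blood glucose above 250 mg/dl at day 10 required. Infected i.v. via the tail vein with 1 × 10⁵ CFU sporangiospores in 0.2 ml saline. Ceftazidime 5 mg/day s.c. on days 1–7. Oral once-daily treatment from day 1 for 7 days; 10 mice per group; followed for 20 days; Kaplan-Meier mean survival time, log-rank test.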

[8] = system: Cunninghamella bertholletiae; test: Antifungal activity against Cunninghamella bertholletiae UTHSC 04-2581 infected in neutropenic OF1 mouse assessed as decreased fungal load in brain at 60 mg/kg, po qd administered 1 day post infection measured after 4 to 5 days relative to untreated control; set-up: dose 60 mg/kg; procedure, shortened: as §1
[9] = system: Cunninghamella bertholletiae; test: Antifungal activity against Cunninghamella bertholletiae UTSCH 05-2275 infected in diabetic OF1 mouse assessed lung at 60 mg/kg, po qd administered 1 day post infection measured after 4 to 5 days relative to untreated control; set-up: dose 60 mg/kg; procedure, shortened: as §3
[10] = system: Cunninghamella bertholletiae; test: Antifungal activity against Cunninghamella bertholletiae UTSCH 05-2275 infected in diabetic OF1 mouse assessed as decreased fungal load in brain at 60 mg/kg, po qd administered 1 day post infection measured after 4 to 5 days relative to untreated control; set-up: dose 60 mg/kg; procedure, shortened: as §2
[11] = system: Cunninghamella bertholletiae; test: Antifungal activity against Cunninghamella bertholletiae UTHSC 05-2275 infected in diabetic OF1 mouse assessed as increase in mouse survival rate at 60 mg/kg, po qd administered 1 day after infection for 7 days relative to untreated control; set-up: dose 60 mg/kg; procedure, shortened: as §4
[12] = system: Cunninghamella bertholletiae; test: Antifungal activity against Cunninghamella bertholletiae UTHSC 06-1945 infected in neutropenic OF1 mouse assessed as increase in mouse survival rate at 60 mg/kg, po qd administered 1 day after infection; set-up: dose 60 mg/kg
Procedure, shortened: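 Male OF1 mice, about 30 g, made neutropenic with cyclophosphamide 200 mg/kg i.p. plus 5-fluorouracil 150 mg/kg i.v. 1 day before challenge. Infected i.v. via the lateral tail vein with 1 × 10⁴ CFU of hemacytometer-counted sporangiospores in 0.2 ml saline. Ceftazidime 5 mg/day s.c. on days 1–7. Oral treatment started 24 h after challenge; 10 mice per group; checked daily for 20 days; Kaplan-Meier mean survival time, log-rank test.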

[13] = system: Cunninghamella bertholletiae; test: Antifungal activity against Cunninghamella bertholletiae UTHSC 05-2275 infected in diabetic OF1 mouse assessed as increase in mouse survival rate at 20 mg/kg, po qd administered 1 day after infection for 7 days relative to untreated control; set-up: dose 20 mg/kg; procedure, shortened: as §4
[14] = system: Cunninghamella bertholletiae; test: Antifungal activity against Cunninghamella bertholletiae UTHSC 03-2241 infected in neutropenic OF1 mouse assessed as decreased fungal load in brain at 60 mg/kg, po qd administered 1 day post infection measured after 4 to 5 days relative to untreated control; set-up: dose 60 mg/kg; procedure, shortened: as §1
[15] = system: Cunninghamella bertholletiae; test: Antifungal activity against Cunninghamella bertholletiae UTSCH 05-2275 infected in diabetic OF1 mouse assessed as decreased fungal load in lung at 80 mg/kg, po qd administered 1 day post infection measured after 4 to 5 days relative to untreated control; set-up: dose 80 mg/kg; procedure, shortened: as §3

C[C@@H]1[C@H](O)[C@@H](C)/C=C/C=C/C=C/C=C/C=C/C=C/C=C/[C@H](O[C@@H]2O[C@H](C)[C@@H](O)[C@H](N)[C@@H]2O)C[C@@H]2O[C@](O)(C[C@@H](O)C[C@@H](O)[C@H](O)CC[C@@H](O)C[C@@H](O)CC(=O)O[C@H]1C)C[C@H](O)[C@H]2C(=O)O [AMPHOTERICIN B]
Activity [1]: Active | Activity [2]: Active | Activity [3]: Active

CC[C@@H]([C@H](C)O)n1ncn(-c2ccc(N3CCN(c4ccc(OC[C@@H]5CO[C@@](Cn6cncn6)(c6ccc(F)cc6F)C5)cc4)CC3)cc2)c1=O [POSACONAZOLE]
Activity [4]: Active | Activity [5]: inactive | Activity [6]: inactive | Activity [7]: Active | Activity [8]: Active | Activity [9]: Active | Activity [10]: Active | Activity [11]: Active | Activity [12]: Active | Activity [13]: inactive | Activity [14]: Active | Activity [15]: Active
